Screening data (PubChem BioAssay)
MIN6 prolif = MIN6 beta-cell proliferation induction. MIN6 cells proliferation, ATPlite luminescence, 48 h; cells starved in 0.2% serum; 100% = growth in 10% serum. proliferation, % at 10 µM. actives 0.29% (n = 330,000);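 active means compounds whose signal lies at least 3.5 SD above the mean of all wells on their plate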;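 further: 0% = DMSO-treated cells in low-serum medium and 100% = 10% serum control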
CR mimetic SO = yeast age-related superoxide inhibition as caloric restriction mimetic. S. cerevisiae aged cells, superoxide DHE fluorescence; active compounds read low. superoxide response (% of plate mean), % at 10 µM. actives 0.18% (n = 330,000);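 active means superoxide response under a set limit, about three screen SD below normal, cut at about 65% in these data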;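 further: yeast aged for seven days with compound at 30 °C before DHE staining; 100% = average MFI of all compound-treated wells on the plate with controls excluded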
T cell HTS = T cell immune modulators affecting CD8 T cell-vesicle binding | 2C CD8+ T cell-vesicle binding, flow cytometry; active compounds read low | response (vesicle binding), % at 7 µM | actives 0.068% (n = 330,000) | AID 2052;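 active means response, share of CD8 T cells binding vesicles, and their 90th percentile fluorescence all below set limits, cut at about 80% in these data, passing the limit was not always enough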;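 further: values below 100% mean blocked vesicle binding to the CD8+ T cells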
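System: murine 2C transgenic CD8+ T lymphocytes; also added: QL9-loaded Drosophila micro-vesicles; times: binding 1.5 h at 37 °C; measured by: flow cytometry, PE anti-B7-1 (FL2) versus Alexa647 anti-CD8 (FL8), PFA-fixed; control set: Peptide-free naked vesicles (low) and QL9 vesicles with 0.7% DMSO vehicle (high)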
KLK7 zymogen act = activates the human kallikrein-7 zymogen; P49862; purified proKLK7, EDANS-DABCYL substrate fluorescence; 100% is mature enzyme control, 0% vehicle; activation, % at 7 µM; actives 0.9% (n = 370,000); AID 652039;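 active means activation above the mean of all tested compounds plus 3 SD, computed per campaign excluding outliers beyond control limits, cut at about 13% in these data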
Target sequence (P49862 whole entry, looked up): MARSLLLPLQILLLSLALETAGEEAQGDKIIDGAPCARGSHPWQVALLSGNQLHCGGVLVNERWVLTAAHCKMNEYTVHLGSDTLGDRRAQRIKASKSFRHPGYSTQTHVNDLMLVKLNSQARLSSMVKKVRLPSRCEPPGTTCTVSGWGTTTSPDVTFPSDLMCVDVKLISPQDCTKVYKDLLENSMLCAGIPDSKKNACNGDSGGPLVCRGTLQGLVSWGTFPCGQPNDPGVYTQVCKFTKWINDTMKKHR
Rce1 inh = blocks yeast Ras-converting enzyme; calls only; yeast membranes, quenched prenylated peptide cleavage fluorescence; AID 2563; Q03530; actives 0.27% (n = 290,000);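 active means fall in fluorescence gain of 50% or more versus controls, with final raw signal at or below 3038400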;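 further: plate controls were neutral control wells for no effect and wells lacking membranes for full effect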
Target sequence (Q03530 whole entry, looked up): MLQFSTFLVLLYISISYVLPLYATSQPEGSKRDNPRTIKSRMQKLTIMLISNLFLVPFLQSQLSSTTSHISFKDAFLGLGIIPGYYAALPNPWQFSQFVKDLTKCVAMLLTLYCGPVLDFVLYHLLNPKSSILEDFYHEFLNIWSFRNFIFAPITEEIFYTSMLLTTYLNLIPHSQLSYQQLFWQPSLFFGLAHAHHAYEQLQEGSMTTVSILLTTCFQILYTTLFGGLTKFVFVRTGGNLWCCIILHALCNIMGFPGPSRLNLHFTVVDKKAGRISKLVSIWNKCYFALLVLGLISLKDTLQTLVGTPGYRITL
V-ATPase pH = regulators of yeast V-ATPase proton transport. S. cerevisiae, pHLuorin cytosolic pH fluorescence. response, % at 10 µM. actives 0.37% (n = 350,000). AID 504577; in the data active means response mostly above about 7.3%, no sharp cut-off; inactive means mostly below about 5.4%; further: actives read high
KLK7 act conf = proKLK7 activation, confirmation | shares compounds with KLK7 zymogen act | purified proKLK7, EDANS-DABCYL substrate fluorescence; scaled: vehicle 0, mature enzyme 100 | activation, % at 7 µM | actives 68% (n = 3,200);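 active means activation, as change over the incubation, above the mean of all tested compounds plus 3 SD, cut at about 13% in these data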
EDANS-DABCYL int = counter-screen for kallikrein-7 activators: EDANS-DABCYL optical interference; EDANS-DABCYL substrate fluorescence interference, no enzyme, 4 h; solvent 0%, active enzyme control 100%; actives 80% (n = 3,200); activation, % at 7 µM; shares compounds with KLK7 zymogen act;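 active means activation above the all-compound mean plus 3 SD, ignoring values outside control-based bounds, cut at about 4.8% in these data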;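 further: value is the 4 h activation minus the activation read at time zero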
K7 EDANS ctr = optically interferes with EDANS-DABCYL fluorescence, kallikrein-7 activator counter-screen | shares compounds with KLK7 zymogen act | EDANS-DABCYL peptide fluorescence interference, no enzyme | AID 720493 | actives 20% (n = 250) | EC50, µM;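 active means compounds that raise the fluorescence signal in this interference counterscreen, with EC50 at or below 10 µM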;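 further: intact quenched peptide substrate alone read at 355 nm excitation and 520 nm emission; signal is fluorescence gain from T0 to T4 after four hours at room temperature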
* marks the source's active call; other numbers are inactive results; i = inactive; ? = inconclusive; nt = no result shown; ! = repeats disagree. Sampled rows, rich in hits. Any-hit rate of the full collection: about 1.9%.

SMILES	MIN6 prolif	CR mimetic SO	T cell HTS	KLK7 zymogen act	Rce1 inh	V-ATPase pH	KLK7 act conf	EDANS-DABCYL int	others
Cc1[nH]nc2c1C(c1ccc(OC(=O)c3ccco3)cc1)C(C#N)=C(N)O2 (stereo unspecified)	-1	110	i	310*	i	4	1	-2
Nc1nc2nn(-c3ccccc3)nc2c(=O)[nH]1	-4	87	178	-22	i	0	nt	nt
CSC[C@H](NC(=O)COc1cc2c(c3oc(=O)c(C)c(C)c13)CCC(C)(C)O2)C(=O)O	-1	91	72	60*	i	-1	62*	70*
CCCCNC(=O)C1C(c2ccc(C(F)(F)F)cc2)=Nc2ccccc2N1C(C)=O (stereo unspecified)	nt	nt	nt	-1	nt	nt	nt	nt
CCc1c(C)c2cc(Cl)c(O)c(CN3CCCCC3)c2oc1=O	0	101	417	51*	?	0	69*	72*
CC(=C/C(=O)O)/C=C/c1ccc(Cl)o1	-2	92	392	0	i	-1	nt	nt
N#Cc1cccnc1N1CCN(C(=O)c2[nH]c(C(F)(F)F)nc2-c2ccccc2)CC1	nt	nt	nt	2	nt	nt	nt	nt
CCOC(=O)C1CCCN(C(=O)c2ccccc2OC(F)(F)F)CC1 (stereo unspecified)	nt	nt	nt	0	nt	nt	nt	nt
Cc1cccc2c(C(=O)O)c3cccc(C)c3nc12	0	114	556	28*	i	4	49*	42*	K7 EDANS ctr=>69
Cc1nc2c(-c3ccccc3)c(C)nn2c(N)c1-c1ccccc1	-6	116	161	0	i	-17	nt	nt
COc1ccc(S[C@]2(C(=O)N3CCCC3)CC(=O)N(C(=O)CCc3ccccc3)[C@@H]2c2ccc(OC)cc2)cc1	nt	nt	nt	0	nt	nt	nt	nt
Cc1cccn2c(=O)c3cc(C(=O)NC4CCCC4)c(=N)n(C4CCCC4)c3nc12	-3	99	0	-10	i	3	nt	nt
COC(=O)[C@]12C[C@H](CC(=O)N3CCCC3)C(=O)N(CCc3ccc(OC)c(OC)c3)C1=C[C@H](C1CCCC1)O[C@@H]2C	nt	nt	nt	0	nt	nt	nt	nt
CC1CC(C)CN(c2ccc(NS(=O)(=O)c3ccccc3)cc2C(=O)O)C1 (stereo unspecified)	-2	96	0	-1	i	-2	nt	nt
CC1CCCN(S(=O)(=O)c2cccc(-c3cn4cccnc4n3)c2)C1 (stereo unspecified)	-4	115	292	0	i	-1	nt	nt
COc1ccc(C(=O)n2cc(C(=O)c3cc(C)ccc3O)cn2)cc1OC	-4	100	255	21*	i	1	55*	49*
COC(=O)C1=C(C)N(C)C(=NCc2ccccc2C(F)(F)F)NC1c1cccc(F)c1 (stereo unspecified)	nt	nt	nt	0	nt	nt	nt	nt
COCC(=O)N(C)c1nnc(-c2ccccn2)s1	-4	91	506	63*	i	0	82*	77*
COc1cccc2sc3cc(NCc4ccc(C)o4)ccc3c(=O)c12	-6	92	303	43*	nt	-4	38*	39*
CN(C(=O)COC(=O)COc1ccc(Cl)cc1Cl)c1c(N)n(Cc2ccccc2)c(=O)[nH]c1=O	1	104	497	0	i	6	nt	nt
Cc1coc2c1c(C)cc1oc(=O)c(CC(=O)N[C@@H](C)C(=O)O)c(C)c12	0	99	145	29*	i	-2	24*	27*
CCCc1cc(=O)oc2cc(OCC(=O)NCCc3c[nH]c4ccc(OC)cc34)ccc12	-4	81	130	2	i	-2	nt	nt
CN1CCCC(C(=O)Nc2cccc(Cl)c2)CC1 (stereo unspecified)	nt	nt	nt	0	nt	nt	nt	nt
CN(C(=O)C1CCOC1)c1nnc(-c2ccncc2)s1 (stereo unspecified)	-4	111	254	46*	i	-7	65*	70*
O=C(c1cc(-c2cccs2)nc2ccccc12)N1CCN(CCO)CC1	0	nt	nt	14*	nt	5	22*	14*	K7 EDANS ctr=>69
SMILES	MIN6 prolif	CR mimetic SO	T cell HTS	KLK7 zymogen act	Rce1 inh	V-ATPase pH	KLK7 act conf	EDANS-DABCYL int	others
O=C(CN1C(=O)NC2(CCCCCCC2)C1=O)NCc1ccccc1	-1	106	190	0	nt	-4	nt	nt
CCC[C@@H](/C=C/C(=O)OC(C)(C)C)Sc1ccc(OC)cc1	nt	nt	nt	0	nt	nt	nt	nt
Cc1nnsc1C(=O)NNc1c(Cl)cccc1Cl	0	104	521	-1	i	-5	nt	nt
Cc1cc(=O)oc2c3c(cc(OCC(=O)NCc4ccccc4)c12)OC(C)(C)CC3	0	87	101	-14	i	0	nt	nt
COCCNC(=O)c1cc2cc3ccc(OC)cc3nc2o1	2	105	148	35*	i	-4	67*	78*
Cc1cc(OCc2cccc(S(=O)(=O)N3CCOCC3)c2)ccc1Cl	-4	119	325	0	nt	-3	nt	nt
Cc1cccc(-c2cnc3cccnn23)c1	nt	nt	nt	34*	nt	nt	27*	35*
CC(C)CNC(=O)COC(=O)c1cc(Cl)cc(Cl)c1N	0	105	350	21*	nt	-1	-9	-16
CC(=O)OCC(=O)c1ccc2ccn(C(C)=O)c2c1	-4	92	447	18*	i	5	32*	32*
CCCCNC(=O)CN1C(=O)c2cccc(N)c2C1=O	nt	nt	nt	-30	i	8	nt	nt
COc1ccc(CN2CCC(CNC(=O)NC3CCCC3)CC2)cc1	nt	nt	nt	0	nt	nt	nt	nt
Cc1cc(C)cc(NC(=O)COC(=O)CCCC2=NS(=O)(=O)c3ccccc3N2)c1	-3	93	548	0	i	1	nt	nt
COc1ccc(S(=O)(=O)NCCc2cn3nc(C)c(C)nc3n2)cc1	-1	96	585	32*	i	2	71*	77*
Cc1cc(=O)oc2c(CN(C)Cc3ccccc3)c(O)ccc12	0	126	183	75*	?	3	72*	78*
CCCCc1c(C)c2ccc(OCC(C)=O)cc2oc1=O	-3	114	175	4	nt	3	nt	nt
CCOc1ccc(-c2cc(C(=O)NCCCN3CCOCC3)c3ccccc3n2)cc1	-4	91	796	18*	i	0	6	9.6*
C[C@@H]1CN([C@H](C)CO)S(=O)(=O)c2ccc(C3=CCCCC3)cc2O[C@H]1CN(C)C(=O)Cc1cccnc1	nt	nt	nt	0	nt	1	nt	nt
N#C/C(=C/c1ccc(-c2ccc(S(N)(=O)=O)cc2)o1)C(=O)Nc1ccccc1	-3	100	i	27*	i	-1	16*	0	K7 EDANS ctr=i
